Reference: ChEMBL document CHEMBL4732065 (Eur J Med Chem, 2021)

Tests used:
Homo sapiens [1] = species: Homo sapiens; experiment: Selectivity index, ratio of IC50 for recombinant human CYP1A1 to IC50 for recombinant human CYP1B1
Cytochrome P450 1B1 = target: T1, Cytochrome P450 1B1 (Homo sapiens, UniProt Q16678); experiment: Inhibition of recombinant human CYP1B1 using 7-ethoxyresorufin as substrate after 35 mins in presence of NADP+ by EROD assay
T1 sequence (Q16678 whole entry): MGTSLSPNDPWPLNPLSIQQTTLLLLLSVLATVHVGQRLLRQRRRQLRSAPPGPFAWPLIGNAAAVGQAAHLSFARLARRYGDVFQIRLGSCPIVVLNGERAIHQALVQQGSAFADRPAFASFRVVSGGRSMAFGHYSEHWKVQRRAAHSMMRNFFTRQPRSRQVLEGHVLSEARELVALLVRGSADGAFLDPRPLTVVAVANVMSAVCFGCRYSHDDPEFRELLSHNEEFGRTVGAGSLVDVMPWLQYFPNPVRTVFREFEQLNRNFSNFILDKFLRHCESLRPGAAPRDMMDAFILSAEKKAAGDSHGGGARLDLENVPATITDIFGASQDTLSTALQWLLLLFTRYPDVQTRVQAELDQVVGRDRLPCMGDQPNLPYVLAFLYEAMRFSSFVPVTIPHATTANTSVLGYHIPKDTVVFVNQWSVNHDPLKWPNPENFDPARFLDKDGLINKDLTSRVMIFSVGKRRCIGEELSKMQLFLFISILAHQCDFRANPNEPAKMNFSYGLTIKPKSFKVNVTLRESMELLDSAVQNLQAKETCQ
Summary of the method: (§1)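 Recombinant human CYP1 Supersomes co-expressing P450 reductase; 20 fmol CYP1B1, 10 fmol CYP1A1 or 60 fmol CYP1A2 per well. Incubated at 37 °C (1B1 35 min, 1A1 15 min, 1A2 50 min).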

Cytochrome P450 1A2 = target: T2, Cytochrome P450 1A2 (Homo sapiens, UniProt P05177); experiment: Inhibition of recombinant human CYP1A2 using 7-ethoxyresorufin as substrate after 50 mins in presence of NADP+ by EROD assay; assay type: ADME; summary of the method: as §1
T2 sequence (P05177 whole entry): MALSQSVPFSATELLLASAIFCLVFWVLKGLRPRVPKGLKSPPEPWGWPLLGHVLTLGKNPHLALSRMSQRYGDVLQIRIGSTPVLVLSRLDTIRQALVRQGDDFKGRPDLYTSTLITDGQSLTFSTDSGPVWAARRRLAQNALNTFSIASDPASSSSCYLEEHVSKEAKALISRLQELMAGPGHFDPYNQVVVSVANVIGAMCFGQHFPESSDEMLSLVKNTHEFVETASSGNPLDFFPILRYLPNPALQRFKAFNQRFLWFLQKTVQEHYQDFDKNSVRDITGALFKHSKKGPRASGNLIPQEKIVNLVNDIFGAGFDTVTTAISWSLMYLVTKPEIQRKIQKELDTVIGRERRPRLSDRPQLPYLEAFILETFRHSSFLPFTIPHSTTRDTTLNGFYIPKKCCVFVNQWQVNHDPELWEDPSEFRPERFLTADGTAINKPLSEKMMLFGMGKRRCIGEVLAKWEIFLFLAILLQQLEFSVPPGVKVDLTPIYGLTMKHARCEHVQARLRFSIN

Cytochrome P450 1A1 = target: T3, Cytochrome P450 1A1 (Homo sapiens, UniProt P04798); experiment: Inhibition of recombinant human CYP1A1 using 7-ethoxyresorufin as substrate after 15 mins in presence of NADP+ by EROD assay; assay type: ADME
T3 sequence (P04798 whole entry): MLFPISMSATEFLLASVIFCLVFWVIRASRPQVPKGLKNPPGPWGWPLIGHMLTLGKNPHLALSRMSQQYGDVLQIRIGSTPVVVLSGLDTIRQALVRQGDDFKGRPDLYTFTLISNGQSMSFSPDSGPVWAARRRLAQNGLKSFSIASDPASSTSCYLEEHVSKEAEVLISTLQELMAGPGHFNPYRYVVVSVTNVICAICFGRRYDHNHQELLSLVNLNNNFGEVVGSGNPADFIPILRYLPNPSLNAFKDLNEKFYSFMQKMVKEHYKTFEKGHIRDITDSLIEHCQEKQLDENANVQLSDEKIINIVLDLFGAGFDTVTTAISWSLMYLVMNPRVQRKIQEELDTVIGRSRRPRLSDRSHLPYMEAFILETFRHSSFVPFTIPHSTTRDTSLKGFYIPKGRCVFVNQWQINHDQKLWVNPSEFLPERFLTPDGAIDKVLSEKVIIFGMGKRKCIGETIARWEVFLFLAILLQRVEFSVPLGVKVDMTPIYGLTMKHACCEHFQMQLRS
Summary of the method: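 Recombinant human CYP1 Supersomes co-expressing P450 reductase; 20 fmol CYP1B1, 10 fmol CYP1A1 or 60 fmol CYP1A2 per well. Incubated at 37 °C (1B1 35 min, 1A1 15 min, 1A2 50 min). Stopped with cold methanol; fluorescence read at 544/590 nm; triplicates.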

Homo sapiens [2] = species: Homo sapiens; experiment: Selectivity index, ratio of IC50 for recombinant human CYP1A2 to IC50 for recombinant human CYP1B1

Row | SMILES | Ratio IC50 (Homo sapiens [1]) | IC50 (Cytochrome P450 1B1) | IC50 (Cytochrome P450 1A2) | IC50 (Cytochrome P450 1A1) | Ratio IC50 (Homo sapiens [2])
1 | COc1ccc(OC)c2c1c(OC)cc1c(=O)cc(-c3ccncc3N)oc12 | 1.3 | 24.8 nM | > 1000 nM | 31.6 nM | > 40.3
2 | COc1ccc(OC)c2c1c(OC)cc1c(=O)cc(-c3cccc(N)n3)oc12 | 8.7 | 6.5 nM | > 1000 nM | 56.8 nM | > 154
3 | COc1ccc(OC)c2c1c(OC)cc1c(=O)cc(-c3cncc(C(=O)O)c3)oc12 | 2.9 | 30.1 nM | > 1000 nM | 85.8 nM | > 33.2
4 | COc1ccc(OC)c2c1c(OC)cc1c(=O)cc(-c3ccc(N4CCN(C)CC4)cc3)oc12 | – | > 1000 nM | > 1000 nM | > 1000 nM | –
5 | COc1ccc(OC)c2c1c(OC)cc1c(=O)cc(-c3cncc(O)c3)oc12 | 7.9 | 10.3 nM | > 1000 nM | 80.9 nM | > 97.1
6 | COc1ccc(OC)c2c1c(OC)cc1c(=O)cc(-c3cccc(N4CCN(C)CC4)c3)oc12 | – | > 1000 nM | > 1000 nM | > 1000 nM | –
7 | COc1ccc(OC)c2c1c(OC)cc1c(=O)cc(-c3ccnc(O)c3)oc12 | 3.8 | 61.5 nM | > 1000 nM | 232 nM | > 16.3
8 | COc1ccc(OC)c2c1c(OC)cc1c(=O)cc(-c3cccnc3Br)oc12 | 0.9 | 63.9 nM | 966 nM | 60.7 nM | 15.1
9 | COc1ccc(OC)c2c1c(OC)cc1c(=O)cc(-c3cccc(N4CCOCC4)c3)oc12 | 8.9 | 14.9 nM | > 1000 nM | 132 nM | > 67.1
10 | COc1ccc(OC)c2c1c(OC)cc1c(=O)cc(-c3ccnc(N)c3)oc12 | 0.7 | 20.6 nM | > 1000 nM | 15.3 nM | > 48.5
11 | COc1ccc(OC)c2c1c(OC)cc1c(=O)cc(-c3cncc(N)c3)oc12 | 0.8 | 22.9 nM | 628 nM | 18.8 nM | 27.4
12 | COc1ccc(OC)c2c1c(OC)cc1c(=O)cc(-c3ccc4[nH]cnc4c3)oc12 | 2.7 | 15.6 nM | > 1000 nM | 42.4 nM | > 64.1
13 | COc1ccc(OC)c2c1c(OC)cc1c(=O)cc(-c3cc(Cl)cc(N4CCN(C)CC4)c3)oc12 | > 1.9 | 519 nM | > 1000 nM | > 1000 nM | > 1.9
14 | COc1ccc(OC)c2c1c(OC)cc1c(=O)cc(-c3ccc(O)nc3)oc12 | > 1.5 | 658 nM | > 1000 nM | > 1000 nM | > 1.5
15 | COc1ccc(OC)c2c1c(OC)cc1c(=O)cc(-c3c[nH]c4ncccc34)oc12 | 0.1 | 189 nM | > 1000 nM | 23.8 nM | > 5.3
16 | COc1ccc(OC)c2c1c(OC)cc1c(=O)cc(-c3cccnc3N)oc12 | 0.8 | 175 nM | > 1000 nM | 137 nM | > 5.7
17 | COc1ccc(OC)c2c1c(OC)cc1c(=O)cc(-c3cccnc3O)oc12 | – | > 1000 nM | > 1000 nM | 152 nM | –

Now those with a lower IC50 (Cytochrome P450 1B1), led by results:

Row | Ratio IC50 (Homo sapiens [1]) | IC50 (Cytochrome P450 1B1) | IC50 (Cytochrome P450 1A2) | IC50 (Cytochrome P450 1A1) | Ratio IC50 (Homo sapiens [2]) | SMILES
18 | 11.1 | 6 nM | > 1000 nM | 66.6 nM | > 167 | COc1ccc(OC)c2c1c(OC)cc1c(=O)cc(-c3ccc(N)cn3)oc12
19 | 0.9 | 4.8 nM | 40.4 nM | 4.4 nM | 8.4 | COc1ccc(OC)c2c1c(OC)cc1c(=O)cc(-c3cccs3)oc12
20 | 4 | 4.1 nM | > 1000 nM | 16.5 nM | > 244 | COc1ccc(OC)c2c1c(OC)cc1c(=O)cc(-c3c[nH]c4ccccc34)oc12
21 | 62.9 | 2 nM | > 1000 nM | 126 nM | > 500 | COc1ccc(OC)c2c1c(OC)cc1c(=O)cc(-c3ccnnc3)oc12
22 | 0.8 | 2 nM | > 1000 nM | 1.6 nM | > 500 | COc1ccc(OC)c2c1c(OC)cc1c(=O)cc(-c3ccc4[nH]ncc4c3)oc12
23 | 11.6 | 1.8 nM | > 1000 nM | 20.9 nM | > 556 | COc1ccc(OC)c2c1c(OC)cc1c(=O)cc(-c3ccc4ncccc4c3)oc12
24 | 33.7 | 1.2 nM | 200 nM | 40.4 nM | 166 | COc1ccc(OC)c2c1c(OC)cc1c(=O)cc(-c3ccncc3)oc12
25 | 11.5 | 1.2 nM | 67.2 nM | 13.8 nM | 56 | COc1ccc(OC)c2c1c(OC)cc1c(=O)cc(-c3ccco3)oc12
26 | 83.3 | 1.1 nM | > 1000 nM | 91.6 nM | > 909 | COc1ccc(OC)c2c1c(OC)cc1c(=O)cc(-c3ccnc(Cl)c3)oc12
27 | 118 | 1 nM | > 1000 nM | 118 nM | > 1000 | COc1ccc(OC)c2c1c(OC)cc1c(=O)cc(-c3ccc4ccccc4n3)oc12
28 | 7.6 | 1 nM | 117 nM | 7.6 nM | 117 | COc1ccc(OC)c2c1c(OC)cc1c(=O)cc(-c3cccnc3)oc12
29 | 149 | 0.95 nM | > 1000 nM | 142 nM | > 1050 | COc1ccc(OC)c2c1c(OC)cc1c(=O)cc(-c3ccc4cc[nH]c4c3)oc12
30 | 11.6 | 0.87 nM | > 1000 nM | 10.1 nM | > 1150 | COc1ccc(OC)c2c1c(OC)cc1c(=O)cc(-c3cc4ccccc4o3)oc12
31 | 9 | 0.6 nM | 108 nM | 5.4 nM | 179 | COc1ccc(OC)c2c1c(OC)cc1c(=O)cc(-c3ccccn3)oc12
32 | 58.5 | 0.46 nM | > 1000 nM | 26.9 nM | > 2170 | COc1ccc(OC)c2c1c(OC)cc1c(=O)cc(-c3ccnc(Br)c3)oc12
33 | 6.1 | 0.38 nM | 668 nM | 2.3 nM | 1760 | COc1ccc(OC)c2c1c(OC)cc1c(=O)cc(-c3cccc(F)n3)oc12
34 | 19 | 0.3 nM | 349 nM | 5.7 nM | 1160 | COc1ccc(OC)c2c1c(OC)cc1c(=O)cc(-c3cccc(Cl)n3)oc12
35 | 11.4 | 0.14 nM | 208 nM | 1.6 nM | 1490 | COc1ccc(OC)c2c1c(OC)cc1c(=O)cc(-c3ccc(Cl)cn3)oc12
